# Assay results: ChEMBL document CHEMBL4609986 (Bioorg Med Chem, 2020)
# Experiments:
# Homo sapiens = species on record: Homo sapiens; assay: Selectivity index, ratio of CC50 for human HEK293T cells transfected with DYRK1A co-tranfected with Renilla plasmid, pGL3-NFAT and NFATc1 assessed as reduction in luciferase activity by measuring cell number to EC50 for human DYRK1A transfected in HEK293T cells co-transfected with Renilla plasmid, pGL3-NFAT and NFATc1 assessed as derepression of NFAT-dependent luciferase activity measured after 48 hrs by luciferase assay; type: cell-based
# Outline: (§1)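 HEK293T cells transfected with PEI using DYRK1A, Renilla plasmid, IL-2-based pGL3-NFAT firefly reporter and NFATc1. Next day the same transfected population was split into 96-well plates; 6 h later cells were treated for 48 h (11-point dose curve, n = 4), then lysed. EC50 from firefly/Renilla ratio, 4-parameter agonist fit. CC50 from loss of constitutive Renilla signal, 4-parameter inhibitor fit.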
# [1] = biological target: Dual specificity tyrosine-phosphorylation-regulated kinase 1A (Homo sapiens, UniProt Q13627); assay: Inhibition of human DYRK1A transfected in HEK293T cells co-transfected with Renilla plasmid, pGL3-NFAT and NFATc1 assessed as derepression of NFAT-dependent luciferase activity measured after 48 hrs by luciferase assay; type: cell-based, HEK-293T; outline: as §1
# [2] = Cytotoxicity against human HEK293T cells transfected with DYRK1A co-tranfected with Renilla plasmid, pGL3-NFAT and NFATc1 assessed as reduction in luciferase activity by measuring cell number; type: cell-based, HEK-293T; outline: as §1
EC50 [1],Structure (SMILES),Ratio CC50/EC50 (Homo sapiens),CC50 [2]
6 nM,CCCNC(=O)c1cnc2ccc(-c3cc(Cl)c(O)c(Cl)c3)nc2c1N[C@H]1CC[C@H](CN(C)C)CC1,7,38 nM
3 nM,CC(C)CCNC(=O)c1cnc2ccc(-c3cc(Cl)c(O)c(Cl)c3)nc2c1N[C@H]1CC[C@H](CN(C)C)CC1,8,21 nM
1250 nM,CCOC(=O)c1cnc2ccc(-c3cc(Cl)c(O)c(Cl)c3)nc2c1N[C@H]1CC[C@H](C(N)=O)CC1,> 8,> 10000 nM
7 nM,CCOC(=O)c1cnc2ccc(-c3cc(Cl)c(O)c(Cl)c3)nc2c1N[C@H]1CC[C@H](CN2CCOCC2)CC1,71,491 nM
5 nM,CCCCCNC(=O)c1cnc2ccc(-c3cc(Cl)c(O)c(Cl)c3)nc2c1N[C@H]1CC[C@H](CN(C)C)CC1,4,19 nM
> 10000 nM,CCOC(=O)c1cnc2ccc(-c3cc(Cl)cc(Cl)c3)nc2c1N[C@H]1CC[C@H](CN(C)C)CC1,,> 10000 nM
678 nM,NC(=O)[C@H]1CC[C@H](Nc2c(CO)cnc3ccc(-c4cc(Cl)c(O)c(Cl)c4)nc23)CC1,> 15,> 10000 nM
9 nM,CCOC(=O)c1cnc2ccc(-c3cc(Cl)c(O)c(Cl)c3)nc2c1N[C@H]1CC[C@H](N)CC1,5,44 nM
6 nM,CNC(=O)c1cnc2ccc(-c3cc(Cl)c(O)c(Cl)c3)nc2c1N[C@H]1CC[C@H](CN(C)C)CC1,6,36 nM
6 nM,CC(C)CNC(=O)c1cnc2ccc(-c3cc(Cl)c(O)c(Cl)c3)nc2c1N[C@H]1CC[C@H](CN(C)C)CC1,3,16 nM
6 nM,CCNC(=O)c1cnc2ccc(-c3cc(Cl)c(O)c(Cl)c3)nc2c1N[C@H]1CC[C@H](CN(C)C)CC1,7,39 nM
> 10000 nM,CCOC(=O)c1cnc2ccc(-c3cc(C)nc(C)c3)nc2c1N[C@H]1CC[C@H](CN(C)C)CC1,,> 10000 nM
15 nM,CN(C)C[C@H]1CC[C@H](Nc2c(C(N)=O)cnc3ccc(-c4cc(Cl)c(O)c(Cl)c4)nc23)CC1,4,69 nM

# The remaining lines, values behind:
Structure (SMILES),EC50 [1],Ratio CC50/EC50 (Homo sapiens),CC50 [2]
CCOC(=O)c1cnc2ccc(-c3ccnc(C)c3)nc2c1N[C@H]1CC[C@H](CN(C)C)CC1,,> 7,> 10000 nM
CCOC(=O)c1cnc2ccc(-c3ccc(N)cc3)nc2c1N[C@H]1CC[C@H](CN(C)C)CC1,2100 nM,> 5,> 10000 nM
CCOC(=O)c1cnc2ccc(-c3ccnc(N)c3)nc2c1N[C@H]1CC[C@H](CN2CCCCC2)CC1,114 nM,12,1350 nM
CCOC(=O)c1cnc2ccc(-c3ccnc(N)c3)nc2c1N[C@H]1CC[C@H](CN2CCCC2)CC1,108 nM,7,756 nM
CCOC(=O)c1cnc2ccc(-c3cc(Cl)c(O)c(Cl)c3)nc2c1N1CCC(C)CC1,123 nM,> 82,> 10000 nM
CCOC(=O)c1cnc2ccc(-c3ccnc(O)c3)nc2c1N[C@H]1CC[C@H](CN(C)C)CC1,383 nM,6,2360 nM
CCOC(=O)c1cnc2ccc(-c3cc(Cl)c(O)c(Cl)c3)nc2c1N1CCCCC1,203 nM,17,3460 nM
CCOC(=O)c1cnc2ccc(-c3cc(Cl)c(O)c(Cl)c3)nc2c1N1CCOCC1,105 nM,35,3680 nM
CCOC(=O)c1cnc2ccc(-c3ccc(C(N)=O)cc3)nc2c1N[C@H]1CC[C@H](CN(C)C)CC1,4660 nM,> 2,> 10000 nM
CCOC(=O)c1cnc2ccc(-c3ccc(C(=O)O)cc3)nc2c1N[C@H]1CC[C@H](CN(C)C)CC1,990 nM,> 10,> 10000 nM
CCOC(=O)c1cnc2ccc(-c3cc(Cl)c(O)c(Cl)c3)nc2c1N[C@H]1CC[C@H](C)CC1,> 10000 nM,,> 10000 nM
